The record followed here is ChEMBL document CHEMBL1138257, “Synthesis and biological evaluation of a fluorine-18 derivative of dasatinib” (J Med Chem, 2007).

The term pIC50 denotes −log10 of the IC50, conventionally taken in molar units. Lower therefore signals a large IC50. As usually defined, the inhibition is the relative decrease from the control value, in per cent.

pIC50: −log10 of the molar value.

Data set [1] in a line: cells. Conditions: Homo sapiens.
The nature of data set [2]: cells. Conditions: Homo sapiens, M-07e.
The next data set deals with K562. The data set is described as follows: cells. Conditions: Homo sapiens.
The test system of data set [3] is Mus musculus. In words: Biodistribution in tumor of human K562 cells xenografted iv dosed mouse. In kind it is ADME, organism-based. Conditions: in vivo. In a few lines: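 Three athymic mice carried subcutaneous K562 xenografts in the right shoulder. [18F] tracer (14 ± 1 MBq, 375 ± 25 µCi) was formulated in 5% BSA in saline, sterile filtered and given by tail vein. MicroPET imaging started 60 min post-injection with a 15 min exposure. Tumor uptake was expressed as % injected dose by region-of-interest analysis.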
For orientation: A xenograft is tissue or cells of one species grown in another, often human tumour cells in immunodeficient mice.

Data set [4] concerns the target T1, Ephrin type-B receptor 4 (Homo sapiens) (UniProt P54760).
T1 sequence (whole entry): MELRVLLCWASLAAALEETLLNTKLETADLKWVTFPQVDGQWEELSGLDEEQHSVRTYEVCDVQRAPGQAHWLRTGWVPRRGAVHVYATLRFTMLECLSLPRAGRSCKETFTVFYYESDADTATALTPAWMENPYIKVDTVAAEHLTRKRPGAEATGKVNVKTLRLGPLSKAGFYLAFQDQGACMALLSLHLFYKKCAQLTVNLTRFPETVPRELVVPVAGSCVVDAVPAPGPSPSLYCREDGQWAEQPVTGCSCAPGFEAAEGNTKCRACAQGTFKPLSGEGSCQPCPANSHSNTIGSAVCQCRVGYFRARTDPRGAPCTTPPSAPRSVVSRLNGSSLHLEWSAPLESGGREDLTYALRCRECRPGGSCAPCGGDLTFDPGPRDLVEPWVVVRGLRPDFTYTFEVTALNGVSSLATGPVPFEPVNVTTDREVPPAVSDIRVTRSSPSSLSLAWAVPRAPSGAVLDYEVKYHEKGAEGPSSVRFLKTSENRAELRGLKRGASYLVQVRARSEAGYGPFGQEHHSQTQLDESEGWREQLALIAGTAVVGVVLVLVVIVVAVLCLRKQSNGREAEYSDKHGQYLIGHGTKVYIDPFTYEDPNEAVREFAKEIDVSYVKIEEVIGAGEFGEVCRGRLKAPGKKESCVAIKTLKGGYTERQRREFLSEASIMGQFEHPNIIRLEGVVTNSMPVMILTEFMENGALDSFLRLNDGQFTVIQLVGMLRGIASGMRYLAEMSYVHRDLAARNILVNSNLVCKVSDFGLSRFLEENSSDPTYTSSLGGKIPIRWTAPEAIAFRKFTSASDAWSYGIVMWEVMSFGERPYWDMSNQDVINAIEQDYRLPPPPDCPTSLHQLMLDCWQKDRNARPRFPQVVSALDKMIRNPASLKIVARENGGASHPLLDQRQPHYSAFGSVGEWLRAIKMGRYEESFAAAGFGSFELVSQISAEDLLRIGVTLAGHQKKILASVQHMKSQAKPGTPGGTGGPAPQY
The data set is described as follows: Inhibition of EphB4 at 10 nM. In a few lines:
(§1)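 Part of a 21-kinase inhibition panel, tested at a single inhibitor concentration of 10 nM.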

Data set [5] concerns the target Hepatocyte growth factor receptor (Homo sapiens) (UniProt P08581). The data set is described as follows: Inhibition of Met kinase at 10 nM. The gist of the method:
as §1

Data set [6] has as its target Platelet-derived growth factor receptor alpha (Homo sapiens) (UniProt P16234). The data set is described as follows: Inhibition of PDGFRalpha at 10 nM. The gist of the method: as §1
Data set [7] deals with T2, Tyrosine-protein kinase Tec (Homo sapiens) (UniProt P42680).
T2 sequence (whole entry): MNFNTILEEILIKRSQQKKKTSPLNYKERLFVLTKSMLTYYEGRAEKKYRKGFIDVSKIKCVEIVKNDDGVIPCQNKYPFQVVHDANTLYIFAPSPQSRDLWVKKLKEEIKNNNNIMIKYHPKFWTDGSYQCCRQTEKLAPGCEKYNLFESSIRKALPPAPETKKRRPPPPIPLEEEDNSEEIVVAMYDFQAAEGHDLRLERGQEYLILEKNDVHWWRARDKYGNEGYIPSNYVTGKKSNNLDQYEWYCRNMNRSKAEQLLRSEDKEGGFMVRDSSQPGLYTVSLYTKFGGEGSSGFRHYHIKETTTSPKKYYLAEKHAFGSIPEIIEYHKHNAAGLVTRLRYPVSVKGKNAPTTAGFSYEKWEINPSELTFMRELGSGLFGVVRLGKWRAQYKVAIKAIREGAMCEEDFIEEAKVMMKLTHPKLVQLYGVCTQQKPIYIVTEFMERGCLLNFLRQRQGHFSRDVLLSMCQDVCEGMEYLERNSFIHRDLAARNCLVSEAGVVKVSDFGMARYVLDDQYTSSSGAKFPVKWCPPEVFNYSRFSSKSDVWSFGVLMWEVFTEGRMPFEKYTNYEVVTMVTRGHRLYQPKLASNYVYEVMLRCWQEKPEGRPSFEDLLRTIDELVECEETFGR
In words: Inhibition of TEC at 10 nM. The gist of the method: as §1

Data set [8] has as its target Proto-oncogene tyrosine-protein kinase Src (Homo sapiens) (UniProt P12931). Conditions: 10 nM.
Data set [9] has as its target Receptor-type tyrosine-protein kinase FLT3 (Homo sapiens) (UniProt P36888). The data set is described as follows: Inhibition of FLT3. The note with it: concentration not given here.
The target of data set [10] is Tyrosine-protein kinase CSK (Homo sapiens) (UniProt P41240). In words: Inhibition of CSK at 10 nM. The gist of the method: as §1
Chain of Tyrosine-protein kinase CSK (Homo sapiens) (P41240 2-450 limits assumed): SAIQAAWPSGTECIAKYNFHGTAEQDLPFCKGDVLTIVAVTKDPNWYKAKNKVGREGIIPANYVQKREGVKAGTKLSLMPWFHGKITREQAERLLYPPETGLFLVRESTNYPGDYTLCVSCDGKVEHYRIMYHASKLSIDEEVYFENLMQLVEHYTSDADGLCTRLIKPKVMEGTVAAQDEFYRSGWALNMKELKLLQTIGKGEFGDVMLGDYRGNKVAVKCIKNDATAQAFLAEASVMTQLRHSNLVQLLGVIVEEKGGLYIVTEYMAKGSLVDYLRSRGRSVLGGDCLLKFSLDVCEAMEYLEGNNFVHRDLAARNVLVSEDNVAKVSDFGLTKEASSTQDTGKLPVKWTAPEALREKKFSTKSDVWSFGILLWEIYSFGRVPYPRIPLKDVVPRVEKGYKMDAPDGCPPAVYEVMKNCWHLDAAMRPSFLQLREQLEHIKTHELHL
For data set [11], the target named is Ephrin type-A receptor 2 (Homo sapiens) (UniProt P29317). In words: Inhibition of EphA2 at 10 nM. In a few lines: as §1
Chain of Ephrin type-A receptor 2 (Homo sapiens) (P29317 whole entry): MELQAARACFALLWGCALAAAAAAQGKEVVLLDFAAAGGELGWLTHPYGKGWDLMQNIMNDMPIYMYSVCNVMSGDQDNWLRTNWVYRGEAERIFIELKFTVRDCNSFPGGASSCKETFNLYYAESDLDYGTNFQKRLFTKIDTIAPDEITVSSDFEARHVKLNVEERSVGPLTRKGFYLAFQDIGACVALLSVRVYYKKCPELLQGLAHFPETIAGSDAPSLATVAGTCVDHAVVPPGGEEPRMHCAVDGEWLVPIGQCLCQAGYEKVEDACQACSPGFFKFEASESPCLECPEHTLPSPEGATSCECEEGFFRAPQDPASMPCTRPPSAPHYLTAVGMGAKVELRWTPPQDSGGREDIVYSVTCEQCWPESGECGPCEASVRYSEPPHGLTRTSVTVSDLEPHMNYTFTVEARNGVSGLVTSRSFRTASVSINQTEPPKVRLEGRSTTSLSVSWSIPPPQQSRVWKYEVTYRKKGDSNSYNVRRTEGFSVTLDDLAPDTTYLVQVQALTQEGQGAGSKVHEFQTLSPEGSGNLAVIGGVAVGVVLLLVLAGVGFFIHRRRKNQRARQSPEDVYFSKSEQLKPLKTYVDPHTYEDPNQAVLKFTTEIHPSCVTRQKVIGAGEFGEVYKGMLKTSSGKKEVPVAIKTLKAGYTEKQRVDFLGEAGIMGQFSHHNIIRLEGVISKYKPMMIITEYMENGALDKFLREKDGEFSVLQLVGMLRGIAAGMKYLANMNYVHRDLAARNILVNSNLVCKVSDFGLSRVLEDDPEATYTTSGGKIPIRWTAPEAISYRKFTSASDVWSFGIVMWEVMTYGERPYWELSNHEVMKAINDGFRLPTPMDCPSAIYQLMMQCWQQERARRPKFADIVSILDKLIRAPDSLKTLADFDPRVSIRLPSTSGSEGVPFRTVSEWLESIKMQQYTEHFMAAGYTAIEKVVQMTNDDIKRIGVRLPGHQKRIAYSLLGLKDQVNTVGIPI
Data set [12] concerns the target Activated CDC42 kinase 1 (Homo sapiens) (UniProt Q07912). In words: Inhibition of ACK at 10 nM. The gist of the method:
(§2)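 Single-concentration test at 10 nM within a panel of 21 kinases.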

Data set [13] has as its target T3, Tyrosine-protein kinase receptor TYRO3 (Homo sapiens) (UniProt Q06418).
T3 sequence (whole entry): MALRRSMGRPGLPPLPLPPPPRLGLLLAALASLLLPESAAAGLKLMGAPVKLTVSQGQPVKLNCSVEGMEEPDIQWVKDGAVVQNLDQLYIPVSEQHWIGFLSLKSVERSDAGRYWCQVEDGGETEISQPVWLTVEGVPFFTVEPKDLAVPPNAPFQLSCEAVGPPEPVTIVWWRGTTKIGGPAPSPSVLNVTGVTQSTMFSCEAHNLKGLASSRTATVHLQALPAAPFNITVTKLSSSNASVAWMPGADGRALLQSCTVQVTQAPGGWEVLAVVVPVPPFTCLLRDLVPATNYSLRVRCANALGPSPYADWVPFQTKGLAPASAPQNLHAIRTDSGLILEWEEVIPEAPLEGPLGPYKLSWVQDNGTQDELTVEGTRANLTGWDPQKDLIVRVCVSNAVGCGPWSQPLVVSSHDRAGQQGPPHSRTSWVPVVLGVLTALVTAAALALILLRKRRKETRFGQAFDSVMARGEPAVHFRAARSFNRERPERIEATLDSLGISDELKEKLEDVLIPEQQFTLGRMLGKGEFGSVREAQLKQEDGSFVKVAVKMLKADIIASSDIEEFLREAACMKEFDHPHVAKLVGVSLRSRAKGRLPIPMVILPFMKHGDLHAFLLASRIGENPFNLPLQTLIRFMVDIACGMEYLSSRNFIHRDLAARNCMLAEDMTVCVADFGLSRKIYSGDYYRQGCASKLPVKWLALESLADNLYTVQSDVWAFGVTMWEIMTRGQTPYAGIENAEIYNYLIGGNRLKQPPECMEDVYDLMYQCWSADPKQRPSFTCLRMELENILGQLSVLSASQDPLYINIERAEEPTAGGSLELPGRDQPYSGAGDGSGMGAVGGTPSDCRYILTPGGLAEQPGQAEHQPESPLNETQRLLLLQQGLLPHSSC
In words: Inhibition of TYRO3 at 10 nM. The gist of the method: as §2

Data set [14] concerns Mus musculus. In words: Toxicity in B6D2F1 mouse at 0.1 mg/kg, iv. It counts as organism-based. Also noted: dose 0.1 mg/kg, route intravenous. The note with it: in vivo.
Data set [15] has as its target Vascular endothelial growth factor receptor 2 (Homo sapiens) (UniProt P35968). In words: Inhibition of KDR at 10 nM. The gist of the method: as §1
In data set [16] the target is T4, Tyrosine-protein kinase JAK3 (Homo sapiens) (UniProt P52333).
T4 sequence (whole entry): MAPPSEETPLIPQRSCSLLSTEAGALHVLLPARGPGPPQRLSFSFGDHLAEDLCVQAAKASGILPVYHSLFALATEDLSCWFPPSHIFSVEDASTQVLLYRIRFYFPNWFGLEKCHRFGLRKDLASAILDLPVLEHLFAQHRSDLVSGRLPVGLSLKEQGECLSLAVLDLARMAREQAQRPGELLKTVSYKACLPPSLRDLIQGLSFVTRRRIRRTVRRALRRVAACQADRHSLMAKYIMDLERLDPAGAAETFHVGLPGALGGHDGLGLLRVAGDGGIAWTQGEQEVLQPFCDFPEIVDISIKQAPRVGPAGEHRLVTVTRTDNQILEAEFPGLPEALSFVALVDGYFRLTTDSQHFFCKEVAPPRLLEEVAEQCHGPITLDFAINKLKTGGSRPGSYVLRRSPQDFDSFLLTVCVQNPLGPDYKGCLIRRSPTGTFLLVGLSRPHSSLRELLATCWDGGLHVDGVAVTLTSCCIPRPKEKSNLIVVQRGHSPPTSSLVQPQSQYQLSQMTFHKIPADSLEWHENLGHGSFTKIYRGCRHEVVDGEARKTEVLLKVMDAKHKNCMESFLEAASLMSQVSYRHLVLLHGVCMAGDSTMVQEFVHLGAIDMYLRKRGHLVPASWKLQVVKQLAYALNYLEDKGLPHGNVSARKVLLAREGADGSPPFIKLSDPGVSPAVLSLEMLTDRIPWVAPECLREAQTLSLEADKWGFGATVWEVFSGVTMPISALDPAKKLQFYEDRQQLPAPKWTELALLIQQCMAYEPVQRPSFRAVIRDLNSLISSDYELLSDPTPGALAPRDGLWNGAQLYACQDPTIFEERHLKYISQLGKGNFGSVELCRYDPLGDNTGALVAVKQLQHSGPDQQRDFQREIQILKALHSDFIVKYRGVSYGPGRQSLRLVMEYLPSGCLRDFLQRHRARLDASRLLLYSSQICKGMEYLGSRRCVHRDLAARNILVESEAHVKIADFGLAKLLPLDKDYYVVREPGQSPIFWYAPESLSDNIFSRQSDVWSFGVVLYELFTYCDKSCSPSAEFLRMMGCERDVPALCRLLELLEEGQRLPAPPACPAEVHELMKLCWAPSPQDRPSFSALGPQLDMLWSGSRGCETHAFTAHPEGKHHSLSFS
In words: Inhibition of JAK3 at 10 nM. The gist of the method:
as §2

Chain of Receptor-type tyrosine-protein kinase FLT3 (Homo sapiens) (P36888 whole entry): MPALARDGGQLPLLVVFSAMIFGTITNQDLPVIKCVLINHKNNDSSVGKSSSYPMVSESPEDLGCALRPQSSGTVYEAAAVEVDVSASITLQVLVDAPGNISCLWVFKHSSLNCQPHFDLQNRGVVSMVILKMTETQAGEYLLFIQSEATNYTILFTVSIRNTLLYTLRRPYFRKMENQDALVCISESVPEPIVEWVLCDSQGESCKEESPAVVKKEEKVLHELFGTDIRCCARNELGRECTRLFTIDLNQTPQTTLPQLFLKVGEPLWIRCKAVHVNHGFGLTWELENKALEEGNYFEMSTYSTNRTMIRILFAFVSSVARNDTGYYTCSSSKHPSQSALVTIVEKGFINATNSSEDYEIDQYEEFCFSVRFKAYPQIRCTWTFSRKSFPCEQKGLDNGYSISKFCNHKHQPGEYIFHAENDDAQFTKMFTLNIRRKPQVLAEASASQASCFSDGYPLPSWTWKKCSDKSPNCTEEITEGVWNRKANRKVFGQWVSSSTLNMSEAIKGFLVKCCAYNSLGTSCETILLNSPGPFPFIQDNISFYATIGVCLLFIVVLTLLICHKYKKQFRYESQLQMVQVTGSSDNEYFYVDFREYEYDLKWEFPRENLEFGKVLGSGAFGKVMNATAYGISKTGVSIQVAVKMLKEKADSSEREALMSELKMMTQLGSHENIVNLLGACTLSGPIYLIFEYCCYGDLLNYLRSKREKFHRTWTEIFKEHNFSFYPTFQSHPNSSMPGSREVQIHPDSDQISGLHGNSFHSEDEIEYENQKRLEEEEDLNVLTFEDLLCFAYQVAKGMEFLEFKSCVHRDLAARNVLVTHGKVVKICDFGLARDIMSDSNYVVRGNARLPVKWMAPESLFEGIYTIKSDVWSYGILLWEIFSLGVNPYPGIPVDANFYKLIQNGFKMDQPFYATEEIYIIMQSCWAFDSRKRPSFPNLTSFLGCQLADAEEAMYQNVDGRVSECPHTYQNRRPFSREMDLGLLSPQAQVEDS
Chain of Activated CDC42 kinase 1 (Homo sapiens) (Q07912 whole entry, looked up): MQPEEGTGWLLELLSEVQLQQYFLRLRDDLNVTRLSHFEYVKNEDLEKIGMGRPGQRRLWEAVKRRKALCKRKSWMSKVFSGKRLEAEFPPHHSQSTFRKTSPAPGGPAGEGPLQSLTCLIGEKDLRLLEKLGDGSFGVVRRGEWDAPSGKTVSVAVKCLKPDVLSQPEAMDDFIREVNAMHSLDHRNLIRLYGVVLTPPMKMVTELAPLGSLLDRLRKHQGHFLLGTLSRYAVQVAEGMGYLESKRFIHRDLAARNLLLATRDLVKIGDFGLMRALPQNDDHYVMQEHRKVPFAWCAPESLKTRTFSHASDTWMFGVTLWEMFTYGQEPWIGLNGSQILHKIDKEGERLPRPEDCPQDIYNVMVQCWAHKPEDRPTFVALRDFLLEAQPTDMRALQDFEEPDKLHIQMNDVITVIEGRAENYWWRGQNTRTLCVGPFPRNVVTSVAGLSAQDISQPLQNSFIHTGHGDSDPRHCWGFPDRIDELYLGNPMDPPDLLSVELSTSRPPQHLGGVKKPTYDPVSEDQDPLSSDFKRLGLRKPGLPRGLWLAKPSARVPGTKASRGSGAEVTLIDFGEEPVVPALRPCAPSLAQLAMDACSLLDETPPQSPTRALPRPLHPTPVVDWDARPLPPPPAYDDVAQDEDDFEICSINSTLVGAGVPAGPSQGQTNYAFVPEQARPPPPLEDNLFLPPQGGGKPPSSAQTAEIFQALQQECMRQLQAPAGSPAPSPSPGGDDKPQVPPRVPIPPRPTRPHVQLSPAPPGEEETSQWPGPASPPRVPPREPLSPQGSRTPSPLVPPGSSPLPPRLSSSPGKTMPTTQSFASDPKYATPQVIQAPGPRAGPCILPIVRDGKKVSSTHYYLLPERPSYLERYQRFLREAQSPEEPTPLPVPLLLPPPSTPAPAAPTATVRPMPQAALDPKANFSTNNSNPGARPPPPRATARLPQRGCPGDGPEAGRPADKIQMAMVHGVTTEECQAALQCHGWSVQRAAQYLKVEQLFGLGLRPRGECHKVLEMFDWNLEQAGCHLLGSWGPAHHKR
Chain of Proto-oncogene tyrosine-protein kinase Src (Homo sapiens) (P12931 2-536 limits assumed): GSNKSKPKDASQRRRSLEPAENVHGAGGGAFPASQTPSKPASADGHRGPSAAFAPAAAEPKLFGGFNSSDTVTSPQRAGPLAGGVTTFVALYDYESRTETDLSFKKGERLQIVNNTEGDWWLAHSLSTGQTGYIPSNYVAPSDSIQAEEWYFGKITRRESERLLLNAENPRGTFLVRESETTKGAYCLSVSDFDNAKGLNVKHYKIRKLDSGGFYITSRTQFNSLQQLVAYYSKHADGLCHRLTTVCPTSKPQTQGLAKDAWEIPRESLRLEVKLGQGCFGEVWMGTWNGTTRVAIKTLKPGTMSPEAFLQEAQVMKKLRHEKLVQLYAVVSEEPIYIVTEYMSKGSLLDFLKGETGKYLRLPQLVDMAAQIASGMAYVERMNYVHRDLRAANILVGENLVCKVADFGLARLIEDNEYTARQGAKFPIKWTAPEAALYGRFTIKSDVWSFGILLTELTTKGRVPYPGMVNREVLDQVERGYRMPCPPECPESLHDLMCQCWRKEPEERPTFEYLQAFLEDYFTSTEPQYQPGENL
Chain of Platelet-derived growth factor receptor alpha (Homo sapiens) (P16234 whole entry): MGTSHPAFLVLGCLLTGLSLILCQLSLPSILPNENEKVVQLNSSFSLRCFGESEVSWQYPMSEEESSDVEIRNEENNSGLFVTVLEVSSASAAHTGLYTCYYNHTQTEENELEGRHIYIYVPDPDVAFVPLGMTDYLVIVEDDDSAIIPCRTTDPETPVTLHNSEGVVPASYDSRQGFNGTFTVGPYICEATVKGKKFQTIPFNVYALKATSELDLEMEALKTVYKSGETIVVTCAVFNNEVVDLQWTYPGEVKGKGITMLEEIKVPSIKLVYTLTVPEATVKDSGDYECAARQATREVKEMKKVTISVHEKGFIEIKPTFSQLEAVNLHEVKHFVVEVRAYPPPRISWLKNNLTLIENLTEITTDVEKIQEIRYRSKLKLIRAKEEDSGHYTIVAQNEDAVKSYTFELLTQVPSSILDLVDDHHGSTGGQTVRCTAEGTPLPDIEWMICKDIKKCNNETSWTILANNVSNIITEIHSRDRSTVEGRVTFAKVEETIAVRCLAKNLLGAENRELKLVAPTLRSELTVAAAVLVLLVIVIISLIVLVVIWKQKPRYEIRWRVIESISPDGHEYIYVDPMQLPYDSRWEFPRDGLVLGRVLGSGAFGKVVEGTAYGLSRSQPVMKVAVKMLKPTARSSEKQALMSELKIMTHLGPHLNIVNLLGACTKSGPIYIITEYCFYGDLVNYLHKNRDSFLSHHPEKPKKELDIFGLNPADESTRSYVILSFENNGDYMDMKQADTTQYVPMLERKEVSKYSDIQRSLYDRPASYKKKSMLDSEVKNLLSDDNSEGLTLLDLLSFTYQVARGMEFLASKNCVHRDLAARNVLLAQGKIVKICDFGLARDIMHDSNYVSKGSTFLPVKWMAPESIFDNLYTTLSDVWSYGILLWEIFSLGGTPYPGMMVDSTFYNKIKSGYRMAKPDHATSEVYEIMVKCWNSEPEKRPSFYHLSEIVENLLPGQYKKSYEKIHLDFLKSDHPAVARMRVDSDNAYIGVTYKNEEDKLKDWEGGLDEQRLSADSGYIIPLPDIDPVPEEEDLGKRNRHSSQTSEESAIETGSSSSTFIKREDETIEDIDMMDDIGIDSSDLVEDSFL

In the case of `Cc1nc(Nc2ncc(C(=O)Nc3c(C)cccc3Cl)s2)cc(N2CCN(CCO)CC2)n1` [DASATINIB], the pIC50 was 10.15 in “cells [1]”, 8.92 in the data set “cells [2]” and 9.00 with K562.

For the compound `Cc1nc(Nc2ncc(C(=O)Nc3c(C)cccc3Cl)s2)cc(N2CCN(CC[18F])CC2)n1`, the Drug uptake in the data set with Mus musculus [3] was determined as 1.1%.

For the compound `CN[C@@H]1C[C@H]2O[C@@](C)([C@@H]1OC)n1c3ccccc3c3c4c(c5c6ccccc6n2c5c31)C(=O)NC4`, the inhibition in [4] amounted to 94.1%; in data set [5], 90%; in data set [6], 88.4%; in [7], 92.5%; in [8], 89.8%; in data set [9], 96.4%. For the same compound, the inhibition in data set [10] came out at 89.3%; in data set [11], 92.6%; in [12], 96.4%; in [13], 95.3%.

`Cc1nc(Nc2ncc(C(=O)Nc3c(C)cccc3Cl)s2)cc(N2CCN(CCF)CC2)n1`: the pIC50 in “cells [1]” was 10.00; in the data set “cells [2]” it was 8.96; with K562, 8.96. Besides, the inhibition in data set [4] was 97%; in data set [5], 7.2%; in data set [15], -5.6%; in [6], 86%; in data set [7] it was 98.1%; in data set [8], 97.5%. Also, the inhibition in [9] came out at 0.3%; in [10] it was 95.2%; in [11], 98.1%; in data set [12] it was 83.1%; in [16], 16%; in data set [13] it was 23.1%. Also, in the data set on Mus musculus [14], the Activity entry is recorded as “Non-toxic”.
